# Measurements: publication PMC9647759 (Pharmaceutical Chemistry Journal, 2022)
# How the values were obtained:
# Vero cells = assay: In vitro cytotoxicity assay on Vero cells; assay type: cell-based, monkeys; settings: 100 μM, 24 h, 3000 Vero cells/well
# Summary of the method: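 Vero cells, about 3000 per well at 90% confluency, were exposed to the test compound at 100 μM for 24 h at 37°C in a CO2 incubator. The percentage of metabolically active cells was compared with untreated control to give cytotoxicity. Three independent runs were done.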
# female Wistar rats = assay: Acute oral toxicity; assay type: in vivo; settings: 100 mg/kg, observed 48 h for mortality
# Summary of the method: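 Female Wistar rats were fasted overnight, then given the test compound orally as a single 100 mg/kg dose. Animals were watched for signs of morbidity […].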
Structure (SMILES),toxicity in vitro (Vero cells),toxicity in vivo (female Wistar rats)
"Cc1nc2ccccc2n1CC(=O)NNc1ccccc1 [MBPHYD, 2-(2-methyl-1H-benzimidazol-1-yl)-N′-phenylacetohydrazide]",non-toxic,non-toxic
"Cc1nc2ccccc2n1CC(=O)NN [MBNHYD, 2-(2-methyl-1H-benzimidazol-1-yl) acetohydrazide]",non-toxic,non-toxic
